According to PMC1301599 (Nucleic Acids Research, 2005):

Tests used:
Assay type in all cases: cell-based
[1] = system: HIV-1 Tat-dependent trans-activation (TAR RNA; HIV-1 LTR firefly luciferase) in HeLa Tet-Off/Tat/luc-f/luc-R cells; experiment: Inhibition of Tat-dependent trans-activation in HeLa cell reporter assay; details: for reduction of firefly luciferase activity, 6 h delivery with chloroquine: 6 h incubation in presence of 100 µM chloroquine, then 18 h growth, 0.312-2.5 µM
How it was run: (§1)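 HeLa Tet-Off/Tat/luc-f/luc-R cells (HIV-1 LTR-firefly, CMV-Renilla), 10 × 10^3/well, grown 24 h at 37°C. They were exposed 6 h in Opti-MEM with 100 µM chloroquine, with or without test compound diluted from 2.5 µM in that medium. Cells were PBS-washed, then grown 18 h in DMEM/10% FBS. Lysate firefly and Renilla luminescence was read sequentially, normalised to parallel-plate viability absorbance, and expressed as % of cells without test compound. Two replicates, three experiments.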

[2] = system: constitutive CMV promoter-directed Renilla luciferase in HeLa Tet-Off/Tat/luc-f/luc-R cells; experiment: Control Renilla luciferase expression in HeLa cell reporter assay; details: chloroquine alone treatment; data not shown
How it was run: as §1

[3] = system: HeLa Tet-Off/Tat/luc-f/luc-R cells; experiment: Toxicity assay; details: 100 µM chloroquine; data not shown
How it was run: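 This ran on a duplicate plate of HeLa Tet-Off/Tat/luc-f/luc-R cells (10 × 10^3/well, 24 h at 37°C). The plate got 6 h with 100 µM chloroquine in Opti-MEM, then a PBS wash and 18 h in DMEM/10% FBS. Live cells were quantified colorimetrically with the CellTiter 96 AQueous One reagent, absorbance at 490 nm. Two replicates in each of three experiments.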

Row | Molecule | level of firefly luciferase activity, chloroquine alone ([1]; 100 µM chloroquine, no CPP–PNA) | level of Renilla luciferase, chloroquine alone [2] | HeLa cell viability, chloroquine alone [3] | reduction of firefly luciferase activity, 6 h delivery with chloroquine [1]
1 | CCN(CC)CCCC(C)Nc1ccnc2cc(Cl)ccc12 (centres unmarked) [chloroquine] | not significantly affected | reduction | No effect | –
2 | ATCGCTCGCACCATGC (disulfide) [scrambled conjugate 13] | – | – | – | no inhibitory activity
3 | CTCCGCAGCTCAGATC (disulfide) [mismatched conjugate 13] | – | – | – | no inhibitory activity
